# Measured values: ChEMBL document CHEMBL1255347, “Multiclonal outbreak of Klebsiella pneumoniae producing extended-spectrum beta-lactamase CTX-M-2 and novel variant CTX-M-59 in a neonatal intensive care unit in Brazil” (2008)
# Assays:
# [1] = tested on: Klebsiella pneumoniae; test: Antimicrobial activity against CTX-M-59 and TEM-1 producing Klebsiella pneumoniae transconjugants/transformants with PFGE pulsotype C by Etest in presence of clavulanic acid; type: functional
# Summary of the method: (§1)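 The recipient was E. coli XL1-Blue Rifr NAr. Plasmids moved by broth mating, with transconjugants selected on LB agar containing ampicillin, rifampin and nalidixic acid, each at 50 μg/ml. Where mating failed, alkaline-lysis plasmid extracts were electroporated and selected on ampicillin 50 μg/ml. β-lactam MICs were read by Etest, with and without clavulanic acid.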
# [2] = tested on: Escherichia coli; test: Antimicrobial activity against Escherichia coli str. K-12 substr. DH10B harboring plasmid CTX-M-2 in presence of clavulanic acid; type: functional; details: K-12 DH10B
# Summary of the method: (§2)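 blaCTX-M PCR products were cut with XbaI/BamHI and cloned into pBC-SK(−), then electroporated into E. coli DH10B. Transformants were selected on LB agar with ampicillin 50 μg/ml and chloramphenicol 30 μg/ml, and sequences were confirmed. These clones were used for β-lactam MICs, with and without clavulanic acid.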
# [3] = tested on: Klebsiella pneumoniae; test: Antimicrobial activity against CTX-M-2 and TEM-1 producing Klebsiella pneumoniae transconjugants/transformants with PFGE pulsotype H by Etest in presence of clavulanic acid; type: functional
# [4] = tested on: Klebsiella pneumoniae; test: Antimicrobial activity against CTX-M-2 producing Klebsiella pneumoniae with PFGE pulsotype F by Etest in presence of clavulanic acid; type: functional
# Summary of the method: (§3)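 Clinical K. pneumoniae isolates from a neonatal ICU outbreak near São Paulo were typed by XbaI PFGE using Tenover criteria. Cultures were grown in LB broth at 37°C. Etest MICs followed the manufacturer's instructions, with cefotaxime and ceftazidime each tested with and without clavulanic acid.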
# [5] = tested on: Klebsiella pneumoniae; test: Antimicrobial activity against SHV-5 producing Klebsiella pneumoniae transconjugants/transformants with PFGE pulsotype D by Etest in presence of clavulanic acid; type: functional; summary of the method: as §1
# [6] = tested on: Klebsiella pneumoniae; test: Antimicrobial activity against CTX-M-2 producing Klebsiella pneumoniae with PFGE pulsotype J by Etest in presence of clavulanic acid; type: functional; summary of the method: as §3
# [7] = tested on: Klebsiella pneumoniae; test: Antimicrobial activity against CTX-M-2 and TEM-1 producing Klebsiella pneumoniae transconjugants/transformants with PFGE pulsotype F by Etest in presence of clavulanic acid; type: functional; summary of the method: as §1
# [8] = tested on: Klebsiella pneumoniae; test: Antimicrobial activity against CTX-M-59 producing Klebsiella pneumoniae with PFGE pulsotype G by Etest; type: functional; summary of the method: as §3
# [9] = tested on: Klebsiella pneumoniae; test: Antimicrobial activity against CTX-M-59 and TEM-1 producing Klebsiella pneumoniae transconjugants/transformants with PFGE pulsotype G by Etest in presence of clavulanic acid; type: functional; summary of the method: as §1
# [10] = tested on: Klebsiella pneumoniae; test: Antimicrobial activity against CTX-M-2 producing Klebsiella pneumoniae with PFGE pulsotype I by Etest in presence of clavulanic acid; type: functional; summary of the method: as §3
# [11] = tested on: Klebsiella pneumoniae; test: Antimicrobial activity against CTX-M-2 producing Klebsiella pneumoniae with PFGE pulsotype I by Etest; type: functional
# [12] = tested on: Klebsiella pneumoniae; test: Antimicrobial activity against CTX-M-2 producing Klebsiella pneumoniae with PFGE pulsotype H by Etest in presence of clavulanic acid; type: functional
# Summary of the method: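 Etest strips used per manufacturer's instructions to read MICs of cefotaxime and ceftazidime, each with clavulanic acid, on clinical NICU K. pneumoniae outbreak isolates. Isolates were typed by XbaI PFGE using Tenover criteria and routinely grown in LB broth at 37°C.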
# [13] = tested on: Klebsiella pneumoniae; test: Antimicrobial activity against CTX-M-2 and TEM-1 producing Klebsiella pneumoniae transconjugants/transformants with PFGE pulsotype I by Etest in presence of clavulanic acid; type: functional; summary of the method: as §1
# [14] = tested on: Klebsiella pneumoniae; test: Antimicrobial activity against CTX-M-2 and TEM-1 producing Klebsiella pneumoniae transconjugants/transformants with PFGE pulsotype F by Etest; type: functional; summary of the method: as §1
# [15] = tested on: Klebsiella pneumoniae; test: Antimicrobial activity against CTX-M-59 and TEM-1 producing Klebsiella pneumoniae transconjugants/transformants with PFGE pulsotype E by Etest; type: functional; summary of the method: as §1
# [16] = tested on: Klebsiella pneumoniae; test: Antimicrobial activity against CTX-M-2 producing Klebsiella pneumoniae with PFGE pulsotype H by Etest; type: functional; summary of the method: as §3
# [17] = tested on: Klebsiella pneumoniae; test: Antimicrobial activity against CTX-M-2 and TEM-1 producing Klebsiella pneumoniae transconjugants/transformants with PFGE pulsotype B by Etest; type: functional; summary of the method: as §1
# [18] = tested on: Klebsiella pneumoniae; test: Antimicrobial activity against CTX-M-2 producing Klebsiella pneumoniae with PFGE pulsotype A by Etest; type: functional; summary of the method: as §3
# [19] = tested on: Klebsiella pneumoniae; test: Antimicrobial activity against SHV-5 producing Klebsiella pneumoniae transconjugants/transformants with PFGE pulsotype D by Etest; type: functional; summary of the method: as §1
# [20] = tested on: Klebsiella pneumoniae; test: Antimicrobial activity against CTX-M-2 and TEM-1 producing Klebsiella pneumoniae transconjugants/transformants with PFGE pulsotype A by Etest; type: functional; summary of the method: as §1
# [21] = tested on: Klebsiella pneumoniae; test: Antimicrobial activity against CTX-M-2 and TEM-1 producing Klebsiella pneumoniae transconjugants/transformants with PFGE pulsotype H by Etest; type: functional; summary of the method: as §1
# [22] = tested on: Escherichia coli; test: Antimicrobial activity against CTX-M-2 and TEM-1 producing Escherichia coli transconjugants/transformants with PFGE pulsotype A by Etest in presence of clavulanic acid
# [23] = tested on: Klebsiella pneumoniae; test: Antimicrobial activity against CTX-M-2 and TEM-1 producing Klebsiella pneumoniae transconjugants/transformants with PFGE pulsotype I by Etest; type: functional; summary of the method: as §1
# [24] = tested on: Klebsiella pneumoniae; test: Antimicrobial activity against CTX-M-59 producing Klebsiella pneumoniae with PFGE pulsotype E by Etest in presence of clavulanic acid; type: functional
# Summary of the method: (§4)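 MICs were determined by Etest strips following the manufacturer's instructions, using cefotaxime and ceftazidime each combined with clavulanic acid. The test strains were clinical NICU outbreak isolates confirmed as ESBL producers by disk diffusion. Pulsotypes were assigned by XbaI PFGE using Tenover relatedness criteria. Cultures were routinely grown in LB broth at 37°C.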
# [25] = tested on: Klebsiella pneumoniae; test: Antimicrobial activity against CTX-M-2 producing Klebsiella pneumoniae with PFGE pulsotype B by Etest; type: functional; summary of the method: as §3
# [26] = tested on: Klebsiella pneumoniae; test: Antimicrobial activity against CTX-M-59 producing Klebsiella pneumoniae with PFGE pulsotype C by Etest in presence of clavulanic acid; type: functional; summary of the method: as §3
# [27] = tested on: Klebsiella pneumoniae; test: Antimicrobial activity against CTX-M-2 and TEM-1 producing Klebsiella pneumoniae transconjugants/transformants with PFGE pulsotype J by Etest; type: functional; summary of the method: as §1
# [28] = tested on: Klebsiella pneumoniae; test: Antimicrobial activity against SHV-5 producing Klebsiella pneumoniae with PFGE pulsotype D by Etest; type: functional; summary of the method: as §3
# [29] = tested on: Klebsiella pneumoniae; test: Antimicrobial activity against CTX-M-59 producing Klebsiella pneumoniae with PFGE pulsotype C by Etest; type: functional
# [30] = tested on: Klebsiella pneumoniae; test: Antimicrobial activity against CTX-M-59 and TEM-1 producing Klebsiella pneumoniae transconjugants/transformants with PFGE pulsotype G by Etest; type: functional; summary of the method: as §1
# [31] = tested on: Klebsiella pneumoniae; test: Antimicrobial activity against CTX-M-59 producing Klebsiella pneumoniae with PFGE pulsotype E by Etest; type: functional
# [32] = tested on: Klebsiella pneumoniae; test: Antimicrobial activity against CTX-M-59 and TEM-1 producing Klebsiella pneumoniae transconjugants/transformants with PFGE pulsotype E by Etest in presence of clavulanic acid; type: functional; summary of the method: as §1
# [33] = tested on: Klebsiella pneumoniae; test: Antimicrobial activity against SHV-5 producing Klebsiella pneumoniae with PFGE pulsotype D by Etest in presence of clavulanic acid; type: functional
# [34] = tested on: Escherichia coli; test: Antimicrobial activity against Escherichia coli str. K-12 substr. DH10B harboring plasmid CTX-M-59 in presence of clavulanic acid; type: functional; details: K-12 DH10B; summary of the method: as §2
# [35] = tested on: Klebsiella pneumoniae; test: Antimicrobial activity against CTX-M-2 producing Klebsiella pneumoniae with PFGE pulsotype F by Etest; type: functional
# [36] = tested on: Klebsiella pneumoniae; test: Antimicrobial activity against CTX-M-59 producing Klebsiella pneumoniae with PFGE pulsotype G by Etest in presence of clavulanic acid; type: functional; summary of the method: as §4
# [37] = tested on: Klebsiella pneumoniae; test: Antimicrobial activity against CTX-M-2 and TEM-1 producing Klebsiella pneumoniae transconjugants/transformants with PFGE pulsotype J by Etest in presence of clavulanic acid; type: functional; summary of the method: as §1
# [38] = tested on: Klebsiella pneumoniae; test: Antimicrobial activity against CTX-M-2 producing Klebsiella pneumoniae with PFGE pulsotype J by Etest; type: functional
# [39] = tested on: Klebsiella pneumoniae; test: Antimicrobial activity against CTX-M-59 and TEM-1 producing Klebsiella pneumoniae transconjugants/transformants with PFGE pulsotype C by Etest; type: functional; summary of the method: as §1
# [40] = tested on: Escherichia coli; test: Antimicrobial activity against Escherichia coli str. K-12 substr. DH10B harboring plasmid CTX-M-2; type: functional; details: K-12 DH10B; summary of the method: as §2
# [41] = tested on: Klebsiella pneumoniae; test: Antimicrobial activity against CTX-M-2 producing Klebsiella pneumoniae with PFGE pulsotype A by Etest in presence of clavulanic acid; type: functional; summary of the method: as §3
# [42] = tested on: Klebsiella pneumoniae; test: Antimicrobial activity against CTX-M-2 producing Klebsiella pneumoniae with PFGE pulsotype B by Etest in presence of clavulanic acid; type: functional; summary of the method: as §3
# [43] = tested on: Klebsiella pneumoniae; test: Antimicrobial activity against CTX-M-2 and TEM-1 producing Klebsiella pneumoniae transconjugants/transformants with PFGE pulsotype B by Etest in presence of clavulanic acid; type: functional; summary of the method: as §1
# [44] = tested on: Escherichia coli; test: Antimicrobial activity against Escherichia coli str. K-12 substr. DH10B harboring plasmid CTX-M-59; type: functional; details: K-12 DH10B; summary of the method: as §2
smiles,measurement,setting,value
CC(C)(O/N=C(\C(=O)N[C@@H]1C(=O)N2C(C(=O)[O-])=C(C[n+]3ccccc3)CS[C@H]12)c1csc(N)n1)C(=O)O [CEFTAZIDIME],MIC,[1],0.25 µg/mL
same,MIC,[2],0.38 µg/mL
same,MIC,[3],0.25 µg/mL
same,MIC,[4],1.5 µg/mL
same,MIC,[5],0.19 µg/mL
same,MIC,[6],0.75 µg/mL
same,MIC,[7],0.38 µg/mL
same,MIC,[8],12 µg/mL
same,MIC,[9],0.38 µg/mL
same,MIC,[10],0.5 µg/mL
same,MIC,[11],4 µg/mL
same,MIC,[12],> 4 µg/mL
same,MIC,[13],0.19 µg/mL
same,MIC,[14],16 µg/mL
same,MIC,[15],4 µg/mL
same,MIC,[16],256 µg/mL
same,MIC,[17],12 µg/mL
same,MIC,[18],6 µg/mL
same,MIC,[19],> 256 µg/mL
same,MIC,[20],8 µg/mL
same,MIC,[21],8 µg/mL
same,MIC,[22],0.19 µg/mL
same,MIC,[23],6 µg/mL
same,MIC,[24],0.75 µg/mL
same,MIC,[25],24 µg/mL
same,MIC,[26],0.38 µg/mL
same,MIC,[27],12 µg/mL
same,MIC,[28],256 µg/mL
same,MIC,[29],4 µg/mL
same,MIC,[30],8 µg/mL
same,MIC,[31],8 µg/mL
same,MIC,[32],0.19 µg/mL
same,MIC,[33],0.25 µg/mL
same,MIC,[34],0.38 µg/mL
same,MIC,[35],8 µg/mL
same,MIC,[36],1 µg/mL
same,MIC,[37],0.38 µg/mL
same,MIC,[38],6 µg/mL
same,MIC,[39],8 µg/mL
same,MIC,[40],8 µg/mL
same,MIC,[41],0.5 µg/mL
same,MIC,[42],0.75 µg/mL
same,MIC,[43],0.19 µg/mL
same,MIC,[44],8 µg/mL
